Results published in PubChem BioAssay.
Calls of active or inactive are those of the source.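 The calls were made as follows, unless noted: active = viability at or under a set limit in both replicates, limit being median viability minus 3 SD (cut at about 48% in these data, passing the limit was not always enough); inconclusive = at or under the limit in just one replicate; inactive = at or above the limit in both replicates.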

Experiments:
[1] = reducers of endogenous Her2 protein level, primary screen, SKBR3 breast tumor cells, AlphaScreen, ATP viability (AID 461;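 active = Her2 level under about 52% in both replicate screens, with viability over 70% of control, limit read from the data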;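 as to Her2 level: lower value means less Her2 protein in the cells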;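 as to viability: percent of carrier control wells set as 100% viability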); conditions: 18-24 h, measured here: SKBR3 viability, ATP luminescence, at 10 µM
[2] = target: Receptor tyrosine-protein kinase erbB-2 (Homo sapiens) (UniProt P04626); experiment: as above; conditions: 18-24 h, at 10 µM, stronger effect = lower value
[3] = SK-BR-3 cell growth inhibitors, pilot screen, 24 h, human (AID 572;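 active = viability at or below 10% of carrier control in both of two separate runs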;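 also: compound exposure lasted between 18 and 24 h rather than exactly 24 h; 100% = carrier-treated control wells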); conditions: SK-BR-3 viability, CellTiter-Glo luminescence, at 10 µM, stronger effect = lower value
[4] = HUVEC growth inhibition – cell-based, human, primary screen (AID 575;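 active = viability at or below 30% in both replicate assays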;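 also: 100% = median of untreated cell wells with 0.1% DMSO on each plate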); conditions: HUVEC proliferation, CellTiter-Glo luminescence, 72 h; at 10 µM; stronger effect = lower value
In short: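 material = primary HUVEC, no more than 12 passages | input = 1250 cells per well | controls = vehicle and MePR control wells | measured by = CTG luminescence | times = 72 h compound incubation | format = collagen-coated 384-well format | read-out = % viability vs DMSO wells | doses = single 10 µM dose, 0.1% DMSO, from 5x medium stock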

[5] = growth inhibitors of H69AR lung tumor, primary screen, human, duplicate replicates (AID 580); conditions: H69AR lung tumor cells viability, ATP luminescence, 72 h; at 10 µM; stronger effect = lower value;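 also: 100% = mean luminescence of untreated wells and 0% = no signal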
[6] = reversal of MRP1-mediated doxorubicin resistance, pilot screen, H69AR cells, doxorubicin co-treatment (AID 601;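 active = viability loss from added drug above about 55%, and viability with drug at most 40%, in both replicates, limit read from the data, passing the limit was not always enough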); conditions: CellTiter-Glo, 72 h, at 10 µM; for differential viability (reversal): stronger effect = higher value
[7] = 384-well plate pilot, post-Golgi transport modulator project, inhibition of yeast transport mutant growth (AID 636; in the data active = inhibition above about 31%); conditions: absorbance 615 nm, about 18 h, stronger effect = higher value
[8] = growth suppression of yeast trafficking mutant, preliminary HTS, modulators of trafficking downstream of Golgi apparatus project, 1536-format plate, OD 615 nm (AID 637; in the data active = inhibition above about 30%); conditions: yeast transport mutant growth, absorbance 615 nm, 18 h; stronger effect = higher value
[9] = H69AR cells + 2 uM doxorubicin, measured here: viability with 2 uM doxorubicin, stronger effect = lower value
[10] = H69AR cells, compound alone cytotoxicity

Receptor tyrosine-protein kinase erbB-2 (Homo sapiens), sequence (P04626 whole entry, looked up): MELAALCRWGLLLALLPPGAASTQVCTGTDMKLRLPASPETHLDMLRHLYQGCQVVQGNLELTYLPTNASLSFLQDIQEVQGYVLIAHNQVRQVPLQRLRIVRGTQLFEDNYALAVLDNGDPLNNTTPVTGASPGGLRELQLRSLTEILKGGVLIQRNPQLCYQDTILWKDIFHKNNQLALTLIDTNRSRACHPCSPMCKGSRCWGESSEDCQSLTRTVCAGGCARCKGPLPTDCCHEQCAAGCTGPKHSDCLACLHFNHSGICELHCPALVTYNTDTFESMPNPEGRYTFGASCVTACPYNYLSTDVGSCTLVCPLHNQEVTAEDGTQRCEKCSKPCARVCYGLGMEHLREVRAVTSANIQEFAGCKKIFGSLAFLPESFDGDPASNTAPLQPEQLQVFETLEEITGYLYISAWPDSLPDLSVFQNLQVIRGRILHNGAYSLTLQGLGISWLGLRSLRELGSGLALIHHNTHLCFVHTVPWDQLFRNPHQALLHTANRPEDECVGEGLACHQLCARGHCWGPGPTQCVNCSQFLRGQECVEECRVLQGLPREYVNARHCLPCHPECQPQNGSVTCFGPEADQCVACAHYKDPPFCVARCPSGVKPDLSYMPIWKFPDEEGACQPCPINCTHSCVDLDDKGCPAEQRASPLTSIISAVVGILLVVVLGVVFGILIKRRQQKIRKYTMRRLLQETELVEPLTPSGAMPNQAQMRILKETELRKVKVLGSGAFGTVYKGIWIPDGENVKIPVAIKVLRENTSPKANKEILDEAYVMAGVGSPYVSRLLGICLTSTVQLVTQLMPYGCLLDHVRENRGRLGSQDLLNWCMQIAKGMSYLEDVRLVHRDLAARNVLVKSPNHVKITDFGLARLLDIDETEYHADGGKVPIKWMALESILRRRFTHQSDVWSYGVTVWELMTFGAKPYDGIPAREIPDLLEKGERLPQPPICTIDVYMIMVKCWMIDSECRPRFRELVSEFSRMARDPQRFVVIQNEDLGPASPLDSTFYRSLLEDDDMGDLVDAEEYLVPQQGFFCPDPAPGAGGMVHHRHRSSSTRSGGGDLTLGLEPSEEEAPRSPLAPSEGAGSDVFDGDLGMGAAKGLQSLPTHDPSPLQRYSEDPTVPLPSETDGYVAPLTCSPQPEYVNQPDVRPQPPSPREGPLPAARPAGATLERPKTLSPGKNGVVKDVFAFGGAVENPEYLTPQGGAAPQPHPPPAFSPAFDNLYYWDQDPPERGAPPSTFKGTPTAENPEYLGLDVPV

Row | Structure (SMILES) | viability [1] | Her2 level [2] | viability [3] | viability [4] | viability [5] | differential viability (reversal) ([6]; H69AR cells + 2 uM doxorubicin) | viability [6, 9] | viability [6, 10] | inhibition [7] | inhibition [8]
1 | CCCCS(=O)(=O)NC1=NCN(C2CCN(Cc3ccccc3)CC2)CN1 | 116% | 98.5% (inactive) | 116% (inactive) | 91.5% (inactive) | 111% (inactive) | 9.66% (inactive) | 101% | 111% | -2.7% (inactive) | -2.22% (inactive)
2 | CCOC(=O)N1CCN(CC(O)COc2ccccc2C(C)CC)CC1 (stereo not given) | 104% | 92.5% (inactive) | 104% (inactive) | 99% (inactive) | 94.7% (inactive) | 1.52% (inactive) | 93.2% | 94.7% | 31.6% (active) | 29.2% (inactive)
3 | CCCCCCC1/C(=N/O)CCC1C(=O)OC (stereo not given) | 108% | 95.5% (inactive) | 108% (inactive) | 109% (inactive) | 83.2% (inactive) | -1.02% (inactive) | 84.2% | 83.2% | -8.44% (inactive) | -5.71% (inactive)
4 | Cc1csc2nc(CSc3ccc(Cl)cc3)cn12 | 97.5% | 78% (inactive) | 97.5% (inactive) | 80.9% (inactive) | 88.2% (inactive) | 15.9% (inactive) | 72.3% | 88.2% | -5.87% (inactive) | 3.77% (inactive)
5 | COc1cccc(/C=N/n2c(C)nc3ccccc32)c1OC | 91% | 93.5% (inactive) | 91% (inactive) | 52.1% (inactive) | 91.9% (inactive) | 3.66% (inactive) | 88.3% | 91.9% | -2.4% (inactive) | -6.35% (inactive)
6 | COC(=O)CSc1cc(C)nc(NC(C)=O)n1 | 93.5% | 83.5% (inactive) | 93.5% (inactive) | 102% (inactive) | 101% (inactive) | 6.47% (inactive) | 94.2% | 101% | -3.92% (inactive) | -0.95% (inactive)
7 | O=C(Cn1cnc2c(nnn2Cc2ccccc2)c1=O)c1ccc(Cl)cc1 | 93.5% | 110% (inactive) | 93.5% (inactive) | 84.5% (inactive) | 97.1% (inactive) | 8.5% (inactive) | 88.6% | 97.1% | -3.46% (inactive) | -0.17% (inactive)
8 | CCN(CC)CC(C)CNC(=O)CC(C(=O)N1CCc2ccccc21)n1ccnc1 (stereo not given) | 88.5% | 106% (inactive) | 88.5% (inactive) | 104% (inactive) | 95.9% (inactive) | -7.88% (inactive) | 104% | 95.9% | 0.52% (inactive) | -9.34% (inactive)
9 | CCCn1c(C)nc2c(c1=O)c1nc3ccccc3nc1n2CCc1ccccc1 | 98% | 103% (inactive) | 98% (inactive) | 102% (inactive) | 88.5% (inactive) | -3.46% (inactive) | 91.9% | 88.5% | -4.42% (inactive) | 0.5% (inactive)
10 | CCCCOc1ccc(-c2nnc(N)s2)cc1 | 85.5% | 98% (inactive) | 85.5% (inactive) | 93.3% (inactive) | 98.5% (inactive) | 12.6% (inactive) | 85.9% | 98.5% | 3.33% (inactive) | 1.15% (inactive)
11 | CCc1ccccc1NC(=O)CSc1nc2n[nH]c(C)c2c(=N)n1-c1ccc(OC)cc1 | 98.5% | 77.5% (inactive) | 98.5% (inactive) | 66.4% (inactive) | 80% (inactive) | -2.23% (inactive) | 82.3% | 80% | -5.92% (inactive) | 6.51% (inactive)
12 | CCCC1CC(C)(C(=O)Cn2[nH]c(=O)ccc2=O)OC1=O (stereo not given) | 84% | 95.5% (inactive) | 84% (inactive) | 105% (inactive) | 91.8% (inactive) | -3.6% (inactive) | 95.4% | 91.8% | -4% (inactive) | 5.08% (inactive)
13 | CCCCn1nnc(NC(=O)c2cc3ccccc3o2)n1 | 107% | 88.5% (inactive) | 107% (inactive) | 119% (inactive) | 81.6% (inactive) | -8.71% (inactive) | 90.3% | 81.6% | 0.13% (inactive) | 8% (inactive)
14 | CCCSc1nc2c(cnn2-c2ccc(Cl)cc2)c(=O)[nH]1 | 106% | 89.5% (inactive) | 106% (inactive) | 98.1% (inactive) | 79% (inactive) | -3.71% (inactive) | 82.7% | 79% | -6.23% (inactive) | 0.95% (inactive)
15 | O=C(COc1ccccc1)NCC(c1cccs1)N1CCOCC1 (stereo not given) | 84% | 126% (inactive) | 84% (inactive) | 91.7% (inactive) | 97.7% (inactive) | 14.4% (inactive) | 83.4% | 97.7% | 1.2% (inactive) | -4.29% (inactive)
16 | CCOC(=O)C1=C(CC)Nc2ccccc2N=C1NC(=O)Cn1cnc2ccccc2c1=O | 96% | 80.5% (inactive) | 96% (inactive) | 97.1% (inactive) | 103% (inactive) | 20.2% (inactive) | 82.3% | 103% | -5.07% (inactive) | 2.9% (inactive)

Row | Structure (SMILES) | viability [1] | Her2 level [2] | viability [3] | viability [4] | viability [5] | differential viability (reversal) ([6]; H69AR cells + 2 uM doxorubicin) | viability [6, 9] | viability [6, 10] | inhibition [7] | inhibition [8]
17 | Cc1coc2cc3oc(=O)c4c(c3cc12)CCC4 | 111% | 81.5% (inactive) | 111% (inactive) | 85.1% (inactive) | 104% (inactive) | 6.42% (inactive) | 97.2% | 104% | -2.7% (inactive) | -2.86% (inactive)
18 | Cc1cccc(C)c1NC(=O)CC(NCc1ccco1)C(=O)O (stereo not given) | 116% | 85% (inactive) | 116% (inactive) | 118% (inactive) | 109% (inactive) | 13.5% (inactive) | 95.8% | 109% | -7.7% (inactive) | -2.67% (inactive)
19 | COc1ccc(-c2cc3nc4n(c(=O)c3s2)CCC4)cc1 | 129% | 101% (inactive) | 129% (inactive) | 103% (inactive) | 84.1% (inactive) | -4.84% (inactive) | 88.9% | 84.1% | -5% (inactive) | 3.44% (inactive)
20 | CCOc1ccccc1NC(=O)NC1CCN(CC(=O)Nc2ccc3c(c2)OCCO3)CC1 | 119% | 97% (inactive) | 119% (inactive) | 73.9% (inactive) | 86.8% (inactive) | -7.47% (inactive) | 94.3% | 86.8% | -0.39% (inactive) | 7.54% (inactive)
21 | O=C(NCCC1=CCCCC1)C1CCN(S(=O)(=O)c2cccc3nsnc23)CC1 | 104% | 92.5% (inactive) | 104% (inactive) | 58.5% (inactive) | 96.5% (inactive) | 14.2% (inactive) | 82.4% | 96.5% | -5.33% (inactive) | 0.98% (inactive)
22 | Cc1csc(NC(=O)c2cc3c(s2)-c2ccccc2OC3)n1 | 91% | 92.5% (inactive) | 91% (inactive) | 75% (inactive) | 37.7% (active) | -17.7% (inactive) | 55.5% | 37.7% | -2.82% (inactive) | -1% (inactive)
23 | CC1=C(C(=O)Nc2ccccc2)C(c2ccco2)C(C#N)=C(SCC(=O)Nc2cccc(C)c2C)N1 (stereo not given) | 104% | 85.5% (inactive) | 104% (inactive) | 77.1% (inactive) | 47.5% (active) | -10.1% (inactive) | 57.6% | 47.5% | -4.93% (inactive) | -3.97% (inactive)
24 | COc1cc(C(=O)OCC(=O)N(C)Cc2ccccc2)cc(OC)c1OC | 106% | 96.5% (inactive) | 106% (inactive) | 103% (inactive) | 94.8% (inactive) | -2.6% (inactive) | 97.4% | 94.8% | -5.34% (inactive) | 0.79% (inactive)
25 | Cc1cccc(OCC(=O)N2CCC(N3CCCCCC3)CC2)c1 | 95.5% | 126% (inactive) | 95.5% (inactive) | 97.1% (inactive) | 106% (inactive) | 7.21% (inactive) | 98.8% | 106% | -1.45% (inactive) | -6.07% (inactive)
26 | O=C(c1ccc(S(=O)(=O)N2CCOCC2)cc1)N(c1ccc(F)cc1)C1C=CS(=O)(=O)C1 (stereo not given) | 97.5% | 109% (inactive) | 97.5% (inactive) | 75.1% (inactive) | 97% (inactive) | 4.64% (inactive) | 92.4% | 97% | -1.92% (inactive) | -9% (inactive)
27 | Cc1ccc(NC(=O)CCC(=O)O)cc1F | 106% | 82.5% (inactive) | 106% (inactive) | 88.8% (inactive) | 104% (inactive) | 12.2% (inactive) | 91.8% | 104% | -6.3% (inactive) | -2.7% (inactive)
28 | COC(=O)C(C)Sc1nc2c(c(=O)n(C)c(=O)n2C)n1Cc1cccc(C)c1 (stereo not given) | 97.5% | 86.5% (inactive) | 97.5% (inactive) | 79.7% (inactive) | 91.5% (inactive) | 8.71% (inactive) | 82.8% | 91.5% | -0.26% (inactive) | -0.32% (inactive)
29 | CCOC(=O)c1ccc(NC(=O)CSc2ncccn2)cc1 | 104% | 112% (inactive) | 104% (inactive) | 85.9% (inactive) | 96.9% (inactive) | 2.45% (inactive) | 94.5% | 96.9% | -0.53% (inactive) | 4.26% (inactive)
30 | Cc1nn(C)c(C)c1CN(C)C(=O)c1cc2nc(-c3ccco3)cc(C(F)(F)F)n2n1 | 77% | 94.5% (inactive) | 77% (inactive) | 109% (inactive) | 86.6% (inactive) | 0.655% (inactive) | 85.9% | 86.6% | 1.67% (inactive) | -9.33% (inactive)
31 | COc1ccc(OCC(=O)Nc2cccc3ncccc23)cc1 | 98% | 94.5% (inactive) | 98% (inactive) | 104% (inactive) | 91.4% (inactive) | 0.15% (inactive) | 91.2% | 91.4% | -3.73% (inactive) | 3.61% (inactive)
32 | Cc1ccc(S(=O)(=O)N2CCOCC2)cc1C(=O)Nc1ccccn1 | 87% | 83% (inactive) | 87% (inactive) | 110% (inactive) | 93.8% (inactive) | 7.62% (inactive) | 86.1% | 93.8% | -6.76% (inactive) | -3.17% (inactive)
